Activity calls are given as the source filed them. No cut-off for these calls is given here.
What was measured:
[1] = Cytotoxicity against rat H9c2 cells assessed as reduction in cell viability incubated for 24 hrs by MTT assay; type: toxicity, cell-based
How it was run: (§1)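 Cells grown with 10% FBS plus penicillin/streptomycin at 37 °C, 5% CO2 (SH-SY5Y in DMEM/F12; BV-2, HT-22, H9c2 in DMEM; L02 in RPMI 1640). Seeded 1 × 10^4 per well, 24 h, then compound in medium 24 h. MTT (5 mg/mL stock) added 4 h at 37 °C; formazan dissolved in DMSO, A490 read.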

[2] = Antioxidant activity assessed as DPPH radical scavenging activity at 100 uM incubated for 30 mins under dark condition by UV-Vis spectrophotometry; type: functional
How it was run: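 Compound dilutions made in DMSO. 100 μM DPPH in ethanol mixed 9:1 with sample, shaken 30 min in dark at room temperature; absorbance read at 517 nm on plate reader. Scavenging rate calculated from absorbance; triplicate wells, three parallel measurements, three independent experiments.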

[3] = Cytotoxicity against mouse HT-22 cells assessed as reduction in cell viability incubated for 24 hrs by MTT assay; type: toxicity, cell-based; how it was run: as §1
[4] = Cytotoxicity against human SH-SY5Y cells assessed as reduction in cell viability incubated for 24 hrs by MTT assay; type: toxicity, cell-based; how it was run: as §1
[5] = biological target: Amyloid-beta precursor protein (Homo sapiens) (UniProt P05067); assay: Inhibition of HFIP-pretreated human amyloid beta (1 to 42) aggregation at 50 uM incubated for 24 hrs under dark condition by Thioflavin T dye based fluorometric analysis
How it was run: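 HFIP-pretreated human Aβ1–42 dissolved at 1000 μM in 1% NH4OH, sonicated 1 h cold, stored −20 °C, diluted in PBS pH 7.4. Aβ (25 μM final) incubated with compound (50 μM final) or PBS 24 h at 37 °C in dark. Aliquot mixed with 5 μM ThT in Gly-NaOH pH 8.5, shaken 5 min; fluorescence ex 450/em 490 nm. Inhibition = 1 − Fs/F0, background ThT subtracted; three independent experiments.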

[6] = Cytotoxicity against human L02 cells assessed as reduction in cell viability incubated for 24 hrs by MTT assay; type: toxicity, cell-based; how it was run: as §1
[7] = Cytotoxicity against mouse BV-2 cells assessed as reduction in cell viability incubated for 24 hrs by MTT assay; type: toxicity, cell-based; how it was run: as §1
[8] = Antioxidant activity assessed as ABTS radical scavenging activity at 100 uM incubated for 6 mins under dark condition by UV-Vis spectrophotometry; type: functional
How it was run: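 Compound dilutions made in DMSO. ABTS (7 mM in water) reacted with 4.96 mM potassium persulfate, 16 h dark at room temperature; working solution adjusted to A734 0.70 ± 0.02. Working solution mixed with sample 9:1, shaken 6 min at room temperature in dark; A734 read on plate reader. Scavenging rate from absorbance; triplicate wells, three independent experiments.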

[9] = Metal chelating activity assessed as compound-K+ complex formation by measuring optical responses at 100 uM in presence of KCl by UV-Vis spectroscopy
How it was run: (§2)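 Compound held at 100 μM in HEPES buffer (pH 7.4). The metal salt (CuSO4, ZnCl2, FeCl2, FeCl3·7H2O, AlCl3, Mn(CH3COO)2, MgSO4, NaCl, KCl or CaCl2) was added at one equivalent, and the UV-vis absorption spectrum was recorded from 200 to 800 nm.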

[10] = system: H9c2; assay: Antioxidant activity in rat H9c2 cells assessed as reduction in H2O2-induced intracellular ROS accumulation at 125 to 500 uM pretreated for 24 hrs followed by H2O2 challenge for 4 hrs by DCFH-DA staining based flow cytometry; type: functional, cell-based; conditions: dose 125-500 µM, time 28.0 hrs
[11] = Metal chelating activity assessed as compound-Na+ complex formation by measuring optical responses at 100 uM in presence of NaCl by UV-Vis spectroscopy; how it was run: as §2
[12] = Antioxidant activity assessed as ABTS radical scavenging activity at 50 uM incubated for 6 mins under dark condition by UV-Vis spectrophotometry; type: functional
How it was run: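 ABTS radical cation is generated from 7 mM ABTS and 4.96 mM potassium persulfate, kept dark at room temperature for 16 h, and diluted to A734 0.70 ± 0.02. Samples are serially diluted in DMSO and mixed with working solution, then shaken 6 min at room temperature in the dark before reading A734. Scavenging rate (%) comes from triplicate wells; VC and KA are controls.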

[13] = Metal chelating activity assessed as compound-Mg2+ complex formation by measuring optical responses at 100 uM in presence of MgSO4 by UV-Vis spectroscopy; how it was run: as §2
[14] = Metal chelating activity assessed as compound-Fe2+ complex formation at stoichiometric ratio of 1:1 at 100 uM in presence of FeCl2 by UV-Vis spectroscopy
[15] = Metal chelating activity assessed as compound-Mn2+ complex formation by measuring optical responses at 100 uM in presence of Mn(CH3COO)2 by UV-Vis spectroscopy; how it was run: as §2
[16] = system: BV-2; assay: Antioxidant activity in mouse BV-2 cells assessed as reduction in H2O2-induced intracellular ROS accumulation by measuring intracellular ROS level at 500 uM pretreated for 24 hrs followed by H2O2 challenge for 12 hrs by DCFH-DA staining based flow cytometry (reference value: 40.7%); type: functional; parameters: scale not given: the % may be the effect or the level left; conditions: time 36 hrs
[17] = Metal chelating activity assessed as compound-Al3+ complex formation by measuring optical responses at 100 uM in presence of AlCl3 by UV-Vis spectroscopy; how it was run: as §2
[18] = Antioxidant activity assessed as ABTS radical scavenging activity at 100 uM incubated for 6 mins under dark condition by UV-Vis spectrophotometry relative to kojic acid; type: functional
How it was run: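 Samples serially diluted in DMSO, tested at 400–6.25 μM. ABTS (7 mM, water) reacted with 4.96 mM potassium persulfate for 16 h in the dark at room temperature, then diluted to A734 of 0.70 ± 0.02. Working solution mixed 9:1 with sample and shaken 6 min in the dark at room temperature. Absorbance read at 734 nm; scavenging rate (%) is the mean of three independent experiments.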

[19] = Metal chelating activity assessed as compound-Cu2+ complex formation at stoichiometric ratio of 1:1 at 100 uM in presence of CuSO4 by UV-Vis spectroscopy
How it was run: (§3)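 Compound held at 100 μM in HEPES buffer (pH 7.4) and titrated with Cu2+ at 12.5–200 μM (nine levels). UV-vis spectra were followed at 370 and 475 nm. Stoichiometry was taken from a plot of absorbance at 475 nm against the Cu2+:compound ratio.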

[20] = Metal chelating activity assessed as compound-Cu2+ complex formation by measuring increase in absorption band intensity at 475 nm at 100 uM in presence of CuSO4 by UV-Vis spectroscopy; how it was run: as §3
[21] = Antioxidant activity assessed as DPPH radical scavenging activity at 100 uM incubated for 30 mins under dark condition by UV-Vis spectrophotometry relative to kojic acid; type: functional
How it was run: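 Samples serially diluted in DMSO, tested at 400–6.25 μM. Mixed with 100 μM DPPH in ethanol at 9:1 reagent:sample and shaken 30 min in the dark at room temperature. Absorbance read at 517 nm. Scavenging rate (%) is the mean of three independent experiments, each run in triplicate wells.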

[22] = Metal chelating activity assessed as compound-Ca2+ complex formation by measuring optical responses at 100 uM in presence of CaCl2 by UV-Vis spectroscopy; how it was run: as §2
[23] = Metal chelating activity assessed as compound-Cu2+ complex formation by measuring optical responses at 100 uM in presence of CuSO4 by UV-Vis spectroscopy; how it was run: as §2
[24] = system: BV-2; assay: Antioxidant activity in mouse BV-2 cells assessed as reduction in H2O2-induced intracellular ROS accumulation by measuring intracellular ROS level at 250 uM pretreated for 24 hrs followed by H2O2 challenge for 12 hrs by DCFH-DA staining based flow cytometry (reference value: 40.7%); type: functional; parameters: scale not given: the % may be the effect or the level left; conditions: time 36 hrs
[25] = system: SH-SY5Y; assay: Neuroprotective activity against H2O2-induced oxidative damage in human SH-SY5Y cells assessed as increase in cell viability at 500 uM pretreated for 24 hrs followed by H2O2 challenge for 2 hrs by MTT assay; type: functional, cell-based; conditions: time 26.0 hrs
How it was run: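 SH-SY5Y cells are seeded at 1 × 10^4/well in DMEM/F12 with 10% FBS and grown 24 h. They are pretreated with compound for 24 h, then given 200 μM H2O2 for 2 h. MTT (5 mg/mL stock) is added for 4 h, formazan dissolved in DMSO, and A490 read. Viability is given as % of untreated control, mean ± SEM (n = 3).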

[26] = system: H9c2; assay: Neuroprotective activity against H2O2-induced oxidative damage in rat H9c2 cells assessed as increase in cell viability at 125 to 500 uM pretreated for 24 hrs followed by H2O2 challenge for 2 hrs by MTT assay; type: functional, cell-based; conditions: dose 125-500 µM, time 26.0 hrs
[27] = system: H9c2; assay: Antioxidant activity in rat H9c2 cells assessed as reduction in H2O2-induced ROS burst by measuring increase in SOD activity at 125 to 500 uM treated with compound prior to H2O2 challenge; type: functional, cell-based; conditions: dose 125-500 µM
[28] = Metal chelating activity assessed as compound-Fe2+ complex formation by measuring optical responses at 100 uM in presence of FeCl2 by UV-Vis spectroscopy; how it was run: as §2
[29] = system: H9c2; assay: Antioxidant activity in rat H9c2 cells assessed as reduction in H2O2-induced intracellular ROS accumulation at 125 to 500 uM pretreated for 24 hrs followed by H2O2 challenge for 4 hrs by DCFH-DA staining based inverted fluorescence microscopy; type: functional, cell-based; conditions: dose 125-500 µM, time 28.0 hrs
[30] = system: BV-2; assay: Antioxidant activity in mouse BV-2 cells assessed as reduction in H2O2-induced intracellular ROS accumulation at 125 to 500 uM pretreated for 24 hrs followed by H2O2 challenge for 12 hrs by DCFH-DA staining based inverted fluorescence microscopy; type: functional, cell-based; conditions: dose 125-500 µM, time 36.0 hrs
How it was run: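 BV-2 cells (2 × 10^5/well) are pretreated with compound for 24 h, then given 1000 μM H2O2 for 12 h. They are loaded with 10 μM DCFH-DA in serum-free medium for 30 min at 37 °C and washed three times with PBS.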

[31] = system: BV-2; assay: Antioxidant activity in mouse BV-2 cells assessed as reduction in H2O2-induced ROS burst by measuring increase in SOD activity at 125 to 500 uM treated with compound prior to H2O2 challenge; type: functional, cell-based; conditions: dose 125-500 µM
[32] = Metal chelating activity assessed as compound-Cu2+ complex formation by measuring decrease in absorption band intensity at 370 nm at 100 uM in presence of CuSO4 by UV-Vis spectroscopy; how it was run: as §3
[33] = Metal chelating activity assessed as compound-Zn2+ complex formation by measuring optical responses at 100 uM in presence of ZnCl2 by UV-Vis spectroscopy; how it was run: as §2
[34] = system: BV-2; assay: Antioxidant activity in mouse BV-2 cells assessed as reduction in H2O2-induced intracellular ROS accumulation by measuring intracellular ROS level at 125 uM pretreated for 24 hrs followed by H2O2 challenge for 12 hrs by DCFH-DA staining based flow cytometry (reference value: 40.7%); type: functional; parameters: scale not given: the % may be the effect or the level left; conditions: time 36 hrs
[35] = Induction of intracellular ROS accumulation in mouse BV-2 cells at 500 uM treated for 24 hrs by DCFH-DA staining based flow cytometry (reference value: 7.15%); type: toxicity, cell-based; conditions: bv-2, 24 h
[36] = Metal chelating activity assessed as compound-Fe3+ complex formation by measuring optical responses at 100 uM in presence of FeCl3 by UV-Vis spectroscopy; how it was run: as §2

Sequence of Amyloid-beta precursor protein (Homo sapiens) (P05067 whole entry): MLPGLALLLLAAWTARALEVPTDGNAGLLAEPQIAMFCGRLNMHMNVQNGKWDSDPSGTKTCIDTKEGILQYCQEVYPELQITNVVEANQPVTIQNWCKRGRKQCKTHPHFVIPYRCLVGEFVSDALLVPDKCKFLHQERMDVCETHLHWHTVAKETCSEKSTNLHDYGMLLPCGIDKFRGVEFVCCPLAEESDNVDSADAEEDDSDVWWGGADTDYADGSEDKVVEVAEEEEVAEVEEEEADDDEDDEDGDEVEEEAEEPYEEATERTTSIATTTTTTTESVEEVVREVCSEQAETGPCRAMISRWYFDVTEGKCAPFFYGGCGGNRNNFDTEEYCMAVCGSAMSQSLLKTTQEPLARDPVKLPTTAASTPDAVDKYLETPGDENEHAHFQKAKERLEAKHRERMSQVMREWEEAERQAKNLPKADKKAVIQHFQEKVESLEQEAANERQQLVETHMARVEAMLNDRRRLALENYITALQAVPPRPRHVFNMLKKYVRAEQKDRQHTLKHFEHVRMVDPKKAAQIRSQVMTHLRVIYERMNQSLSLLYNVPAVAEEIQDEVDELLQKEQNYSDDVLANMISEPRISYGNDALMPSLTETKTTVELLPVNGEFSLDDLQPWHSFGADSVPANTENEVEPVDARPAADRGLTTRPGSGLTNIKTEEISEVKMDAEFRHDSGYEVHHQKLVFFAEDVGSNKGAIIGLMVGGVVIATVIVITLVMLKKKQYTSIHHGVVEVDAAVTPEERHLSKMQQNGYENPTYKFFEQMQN

With O=c1cc(CO)occ1O [KOJIC ACID] the IC50 at 24 h [1] was greater than 500 µM, the Activity [2] was 17.8% and the IC50 at 24 h [3] was greater than 500 µM. The IC50 at 24 h [4] was greater than 500 µM, the inhibition [5] was 14.6% and the IC50 at 24 h [6] was greater than 500 µM. The IC50 at 24 h [7] was greater than 500 µM and the Activity [8] was 46.8%.
With O=c1cc(CO)oc(-c2oc(CO)cc(=O)c2O)c1O the Activity [9] was “inactive”, the Activity [10] was “Active” and the Activity [11] was “inactive”. The Activity [12] was 56%, the Activity [13] was “inactive” and the Activity [14] was “Active”. The Activity [15] was “inactive”, the Activity [16] was 21.6% and the Activity [17] was “Active”. For the same molecule, the fold change (FC) [18] was 2, the Activity [19] was “Active” and the Activity [20] was “Active”. The IC50 at 24 h [1] was greater than 500 µM, the fold change (FC) [21] was 2 and the Activity [22] was “inactive”. For the same molecule, the Activity [2] was 50.3%, the Activity [23] was “Active” and the Activity [24] was 24.8%. For the same molecule, the Activity [25] was “Active”, the IC50 at 24 h [3] was greater than 500 µM and the Activity [26] was “Active”. The Activity [27] was “Active”, the Activity [28] was “Active” and the IC50 at 24 h [4] was greater than 500 µM. For the same molecule, the inhibition [5] was 17%, the Activity [29] was “Active” and the IC50 at 24 h [6] was greater than 500 µM. For the same molecule, the Activity [30] was “Active”, the IC50 at 24 h [7] was greater than 500 µM and the Activity [31] was “Dose-Dependent Effect”. The Activity [32] was “Active”, the Activity [33] was “Active” and the Activity [34] was 29.4%. For the same molecule, the Activity [35] was 14%, the Activity [8] was 79.4% and the Activity [36] was “Active”.
O=C1O[C@H]([C@@H](O)CO)C(O)=C1O gave an Activity [12] of 39.7%.

Reference: ChEMBL document CHEMBL5230174, “Synthesis and properties of the kojic acid dimer and its potential for the treatment of Alzheimer's disease” (RSC Med Chem, 2023)
